# Laboratory results from ChEMBL document CHEMBL1135672, “QSAR evaluation of the Ch'an Su and related bufadienolides against the colchicine-resistant primary liver carcinoma cell line PLC/PRF/5(1)” (J Med Chem, 2002).
# Assays:
# [1] = Inhibitory activity against colchicine resistant parent primary liver carcinoma (PLC) cell line PLC/PRF/5; assay type: functional, Homo sapiens
# In short: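 PLC/PRF/5 cells were precultured 24 h at 37 °C in 5% CO₂ in 96-well plates, then given colchicine at 0.5 μg/mL. Test compounds were added in dilutions of 10⁻²–10⁻⁶ μg/mL and incubated 72 h at 37 °C in 5% CO₂. Survival was read by MTT. IC50 is the μg/mL giving 50% growth inhibition of the colchicine-resistant cells.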
# [2] = Inhibitory activity against the primary liver carcinoma (PLC) cell line PLC/PRF/5; assay type: functional, Homo sapiens
SMILES,IC50 [1],IC50 [2]
C[C@]12CC[C@H]3[C@@H](CC[C@]4(O)C[C@@H](O)CC[C@]34C=O)[C@@]1(O)CC[C@@H]2c1ccc(=O)oc1,0.00053 µg/mL,0.00016 µg/mL
C[C@]12CC[C@H](O)C[C@H]1CC[C@@H]1[C@@H]2CC[C@]2(C)[C@@H](c3ccc(=O)oc3)C[C@H]3O[C@]132 [BUFOGENIN],0.076 µg/mL,0.077 µg/mL
CC(=O)O[C@H]1[C@H]2O[C@]23[C@@H]2CC[C@@H]4C[C@@H](OC(=O)/C=C/c5ccccc5)CC[C@]4(C)[C@H]2CC[C@]3(C)[C@H]1c1ccc(=O)oc1,9.8 µg/mL,6.4 µg/mL
C[C@]12CC[C@H](O)C[C@H]1CC[C@@H]1[C@@H]2[C@H](O)C[C@]2(C)[C@@H](c3ccc(=O)oc3)CC[C@]12O [GAMABUFOTALIN],0.0008 µg/mL,0.00023 µg/mL
C[C@]12CC[C@H](O)C[C@H]1CC[C@H]1[C@H]3C(=O)C[C@H](c4ccc(=O)oc4)[C@@]3(C)CC[C@@H]12,12 µg/mL,0.82 µg/mL
CC(=O)O[C@H]1CC[C@@]2(C)[C@H](CC[C@@H]3[C@@H]2CC[C@]2(C)[C@@H](c4ccc(=O)oc4)C(=O)[C@H]4O[C@@]432)C1,7.6 µg/mL,2.4 µg/mL
CC(C)(C)OC(=O)NNC(=O)CCC(=O)O[C@H]1CC[C@@]2(C)[C@H](CC[C@@H]3[C@@H]2CC[C@]2(C)[C@@H](c4ccc(=O)oc4)CC[C@]32O)C1,0.0056 µg/mL,0.00062 µg/mL
CC(=O)O[C@H]1[C@H]2O[C@]23[C@@H]2CC[C@]4(O)C[C@@H](O)CC[C@]4(C)[C@H]2CC[C@]3(C)[C@H]1c1ccc(=O)oc1 [CINOBUFOTALIN],0.008 µg/mL,0.001 µg/mL
CC(=O)O[C@H]1[C@H]2O[C@]23[C@@H]2CC[C@@H]4CC(=O)CC[C@]4(C)[C@H]2CC[C@]3(C)[C@H]1c1ccc(=O)oc1,0.77 µg/mL,0.056 µg/mL
C[C@]12CC[C@H](O)C[C@@]1(O)CC[C@@H]1[C@@H]2CC[C@]2(C)[C@@H](c3ccc(=O)oc3)[C@@H](O)[C@H]3O[C@]132 [DESACETYLCINOBUFOTALIN],0.64 µg/mL,0.67 µg/mL
COC(=O)CCCCCCC(=O)O[C@H]1CC[C@@]2(C)[C@H](CC[C@@H]3[C@@H]2CC[C@]2(C)[C@@H](c4ccc(=O)oc4)CC[C@]32O)C1,0.094 µg/mL,0.009 µg/mL
C[C@]12CC[C@H]3[C@@H](CC[C@@H]4C[C@@H](O)CC[C@@]43C=O)[C@]13O[C@@H]3C[C@@H]2c1ccc(=O)oc1,0.075 µg/mL,0.0089 µg/mL
C[C@]12CC[C@@H](O)C[C@H]1CC[C@@H]1[C@@H]2CC[C@]2(C)[C@@H](c3ccc(=O)oc3)C[C@@H]3O[C@]312,6.4 µg/mL,4.7 µg/mL
C[C@]12CCC(=O)C[C@H]1CC[C@@H]1[C@@H]2CC[C@]2(C)[C@@H](c3ccc(=O)oc3)C(=O)[C@H]3O[C@@]312,5.6 µg/mL,0.85 µg/mL
COC(=O)C/C=C/C1=CO[C@]23CCC1[C@@]2(C)C[C@@H](OC(C)=O)[C@H]1[C@H]3CC[C@@H]2C[C@@H](OC(C)=O)CC[C@@]21C,20 µg/mL,9.7 µg/mL
COC(=O)C/C=C/C1=CO[C@]23CCC1[C@@]2(C)CC[C@H]1[C@H]3CC[C@@H]2C[C@@H](O)CC[C@@]21C,45 µg/mL,9.1 µg/mL
CCOC(=O)C/C=C(\C=O)C1[C@@H](O)C(=O)[C@H]2[C@@H]3CC[C@@H]4C[C@@H](OC(C)=O)CC[C@]4(C)[C@H]3CC[C@]12C (some centres not stated),33 µg/mL,22 µg/mL
CC(=O)O[C@H]1CC[C@@]2(C)[C@H](CC[C@@H]3[C@@H]2CC[C@]2(C)[C@@H](C4=CC(=O)OC4)CC[C@]32O)C1,0.5 µg/mL,0.55 µg/mL
CC(=O)O[C@H]1C[C@]2(O)[C@@H]3CC[C@@H]4C[C@@H](O)CC[C@]4(C)[C@H]3CC[C@]2(C)[C@H]1c1ccc(=O)oc1 [BUFOTALIN],0.0026 µg/mL,0.00034 µg/mL
C[C@]12CC[C@H](O)C[C@H]1CC[C@@H]1[C@@H]2CC[C@]2(C)[C@@H](c3ccc(=O)oc3)C[C@@H]3O[C@]312,26 µg/mL,20 µg/mL
C[C@]12CC[C@H](O)C[C@@]1(O)CCC1C2CC[C@]2(C)[C@@H](c3ccc(=O)oc3)C[C@@H]3O[C@@]132 (some centres not stated),0.49 µg/mL,0.52 µg/mL

SMILES,IC50 [1],IC50 [2]
CC(=O)O[C@H]1CC[C@@]2(C)[C@H](CC[C@@H]3[C@@H]2CC[C@]2(C)[C@@H](c4ccc(=O)oc4)[C@@H](O)[C@H]4O[C@]342)C1,3.4 µg/mL,0.098 µg/mL
CC(=O)O[C@H]1[C@H]2O[C@]23[C@@H]2CC[C@@H]4C[C@H](O)CC[C@]4(C)[C@H]2CC[C@]3(C)[C@H]1c1ccc(=O)oc1,0.9 µg/mL,0.098 µg/mL
CC(=O)O[C@H]1CC[C@]2(C)C3CC[C@]4(C)[C@@H](c5ccc(=O)oc5)[C@@H](OC(C)=O)C[C@@]4(O)C3CC[C@@H]2C1 (some centres not stated),21 µg/mL,7.5 µg/mL
C[C@]12CC[C@H](OC(=O)CCCCCCC(=O)O)C[C@H]1CC[C@@H]1[C@@H]2CC[C@]2(C)[C@@H](c3ccc(=O)oc3)CC[C@]12O,0.0036 µg/mL,0.00075 µg/mL
C[C@]12CC[C@H](O)C[C@@]1(O)CC[C@@H]1[C@@H]2CC[C@]2(C)[C@@H](C3=CC(=O)OC3)CC[C@]12O [PERIPLOGENIN],0.75 µg/mL,0.061 µg/mL
CCOC(=O)C/C=C/C1=CO[C@]23CCC1[C@@]2(C)CC[C@H]1[C@H]3CC[C@@H]2C[C@@H](OC(C)=O)CC[C@@]21C,41 µg/mL,6.4 µg/mL
CC(=O)O[C@H]1CC[C@@]2(C)[C@H](CC[C@@H]3[C@@H]2CC[C@]2(C)[C@@H](c4ccc(=O)oc4)CC[C@]32O)C1,0.009 µg/mL,0.0002 µg/mL
C[C@]12CC[C@H](O)C[C@H]1CC[C@@H]1[C@@H]2CC[C@]2(C)[C@@H](c3ccc(=O)oc3)C[C@H](O)[C@]12Cl,0.82 µg/mL,0.07 µg/mL
CC(=O)O[C@H]1[C@H]2O[C@]23[C@@H]2CC[C@@H]4C[C@@H](OC(=O)c5cc([N+](=O)[O-])cc([N+](=O)[O-])c5)CC[C@]4(C)[C@H]2CC[C@]3(C)[C@H]1c1ccc(=O)oc1,9.6 µg/mL,0.78 µg/mL
C[C@]12CC[C@H](O)C[C@H]1CC[C@@H]1[C@@H]2CC[C@]2(C)C(/C(=C/CO)CO)C[C@H]3O[C@]132 (some centres not stated),> 50 µg/mL,> 50 µg/mL
COC(=O)CCCCCCC(=O)O[C@H]1CC[C@@]2(C)[C@H](CC[C@@H]3[C@@H]2CC[C@]2(C)[C@@H](C4=CC(=O)OC4)CC[C@]32O)C1,0.98 µg/mL,0.53 µg/mL
C[C@]12CC[C@H](O)C[C@H]1CC[C@@H]1[C@@H]2CC[C@]2(C)[C@@H](c3ccc(=O)oc3)[C@@H](O)[C@H]3O[C@]132 [DESACETYLCINOBUFAGIN],4.8 µg/mL,0.52 µg/mL
CC(=O)O[C@@H]1CC[C@]2(C)C3CC[C@]4(C)[C@@H](c5ccc(=O)oc5)C[C@@H]5O[C@@]54C3CC[C@@H]2C1 (some centres not stated),43 µg/mL,4.7 µg/mL
C[C@]12CCC(=O)C=C1CCC1C2CC[C@]2(C)[C@@H](c3ccc(=O)oc3)CC[C@]12O (some centres not stated),0.82 µg/mL,0.00019 µg/mL
C[C@]12CC[C@@H](O)C[C@H]1CC[C@@H]1[C@@H]2CC[C@]2(C)[C@@H](c3ccc(=O)oc3)C[C@H]3O[C@]132,43 µg/mL,8.3 µg/mL
CC(=O)O[C@H]1CC[C@@]2(C)[C@H](CC[C@@H]3[C@@H]2CC[C@]2(C)[C@@H](c4ccc(=O)oc4)[C@@H](OC(=O)CCC(=O)O)[C@H]4O[C@]342)C1,> 50 µg/mL,50 µg/mL
CC(=O)O[C@H]1CC[C@@]2(C)[C@H](CC[C@@H]3[C@@H]2CC[C@]2(C)[C@@H](c4ccc(=O)oc4)[C@H](O)[C@H]4O[C@]342)C1,7.5 µg/mL,6.7 µg/mL
COC(=O)C/C=C(\C=O)C1[C@@H](O)C(=O)[C@H]2[C@@H]3CC[C@@H]4C[C@@H](O)CC[C@]4(C)[C@H]3CC[C@]12C (some centres not stated),> 50 µg/mL,8.4 µg/mL
C=C(C)C(=O)O[C@H]1CC[C@@]2(C)[C@H](CC[C@@H]3[C@@H]2CC[C@]2(C)[C@@H](c4ccc(=O)oc4)CC[C@]32O)C1,0.097 µg/mL,0.059 µg/mL
CC(=O)CC1CC2C(O1)[C@H]1O[C@]13[C@@H]1CC[C@@H]4C[C@@H](O)CC[C@]4(C)[C@H]1CC[C@]23C (some centres not stated),> 50 µg/mL,9.5 µg/mL
